Tested on: MS2 coat protein
Test: apparent Kd, MS2 coat protein; higher = weaker binding; RNA-MaP array; FMN 200 µM where present
In short: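 Each design was made on Illumina sequencing-chip clusters by stalled E. coli RNA polymerase and titrated with SNAP-549-labelled MS2 coat protein from 0.7 or 1.5 nM, doubling to 3 µM, in the absence and then the presence of constant ligand. The buffer was 100 mM Tris-HCl pH 7.5, 80 mM KCl, 4 mM MgCl2, BSA, DTT, yeast tRNA and Tween-20. The apparent Kd is the median of filtered per-cluster fits of binding curves, with green signal normalised to red-channel RNA signal and control-cluster median Fmax.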

[1] = designed as: OFF switch for flavin mononucleotide, no ligand
[2] = ligand present: flavin mononucleotide, designed as: OFF switch for flavin mononucleotide
[3] = designed as: ON switch for flavin mononucleotide, no ligand
[4] = ligand present: flavin mononucleotide, designed as: ON switch for flavin mononucleotide

Row | Sequence | apparent Kd [1] | apparent Kd [2] | apparent Kd [3] | apparent Kd [4]
1 | CGAUCACAUGUCAGGAUAUGCGAGCUUGUAUCGCCGUAGAAGGGACAUGAGGAUCACCCAUGUCCGAUCAUUCG | 28.3 nM | 52.1 nM |  | 
2 | UGGUACUAGGGAGGAUAUGGGAAGAUACAUGAGGAUCACCCAUGUUUAUGAAUGCCGAGAGGCAACUAGAAGGCCCUAGUACCU |  |  | 292 nM | 13 nM
3 | CCGGAAAGGAAGGAUAUGCUAGACGAUAGUCUAGCAGAAGGUCCUACAUGAGGAUCACCCAUGUGUCCUACCGG | 45.2 nM | 54.4 nM |  | 
4 | CAGCUACCCAGUAUGGGUUUUUGUACAGAAGGCCAGGUACAUGAGGAUCACCCAUGUAAAGAUAUGGAGGAUAUGUUAGUGUAU |  |  | 29.1 nM | 8.08 nM
5 | UUUUAACAUGAGGAUCACCCAUGUGAGGAUAUCGAAAUUUAUAUUAAUAUUUAUAUUUCGAGAAGGCACAUUUU | 204 nM | 191 nM |  | 
6 | ACGUUUUAUGCAGGAUAUUGACUUAUAUUUAAACAAGAAGGGCAAUACAUGAGGAUCACCCAUGUUAUCAUGGUAUUUAAGUUC | 82.2 nM | 53.9 nM |  | 
7 | GUGGUGCUAAAGAAGCACAUGAGGAUCACCCAUGUGCCGACACAGGAUAUCGACCGCGUUGGCGUCGAGAAGGGUGAGCCUACU |  |  | 63.4 nM | 34.4 nM
8 | CAUAUCGUAAGAGGAUAUAUGAGUCCUACAUGAGGAUCACCCAUGUAGGUGAUCUAACGAGAUUAGUAGAAGGCUUACGAUAUG |  |  | 16.2 nM | 7.62 nM
9 | GAUUCGGGAGGAUAUACAUGAGGAUCACCCAUGUGUUUUUUGUGUGUUUUGUUAUCGUGUAGAAGGUUUGGGUC | 117 nM | 172 nM |  | 
10 | CAUAUGUCAGGAUAUUAUCUCAAGGUAUUCGUUACUAACGAUAAGAAGGGACAUGAGGAUCACCCAUGUGCCGC | 18.4 nM | 24.2 nM |  | 
11 | UUUUUUUUGUGAGGAUAUACAACAUGAGGAUCACCCAUGUCAUGUUCAACAUGAGGAUCACCCAUGUAGAAGGCGCUUUUUUUU | 281 nM | 247 nM |  | 
12 | CCCGCGAUGUCAGGAUAUAGUCGGAGGUGCAGACUAGAAGGGACAUGAGGAUCACCCAUGUGCGUGAACAUUUGAAACCCGGGU | 40.4 nM | 153 nM |  | 
13 | CGCAGUACUUAGGUACUACACAUGAGGAUCACCCAUGUAUCACAGGAUAUGCAUGAUAUAUUCAGGCAGAAGGGUGAUCUUACC |  |  | 54.5 nM | 130 nM
14 | GCAGCAAUUUAAAACAUGAGGAUCACCCAUGUCGAGAGAUAUGAGGAUAUGCAUCGGAUGAAGAUGCAGAAGGCAUUGUGCUGC |  |  | 24.8 nM | 7.68 nM
15 | UAGUCGGUAGAUAAUAAUGAAUACAUGAGGAUCACCCAUGUAUAGGAUAUCGUCAGGAAUACUGACGAGAAGGAUACAUCCGAC | 16.1 nM | 18.4 nM |  | 
16 | CCAGAAUAGAAGGAUAUCGUGCUAUAGAGCGGAUGAGAAGGUCUGACAUGAGGAUCACCCAUGUGCACUUCAUG | 103 nM | 320 nM |  | 
17 | ACAGUAAACGAAGGAUAUGGUUACAUGAGGAUCACCCAUGUAAUGGUUGUGAUAUUGAUUAAGUUCCAGAAGGUCGUAUACUUA | 190 nM | 272 nM |  | 
18 | CCCUCACAUGAGGAUCACCCAUGUCCUAGCAGGUCAGGAUAUAGCCCGCAUCCGCUGCGGCUAGAAGGGACAGCUG |  |  | 244 nM | 105 nM
19 | CGCGCUUUAGGAUAUGCGUGAUGUCGUCGGCGUUGUGGUUCACAUGAGGAUCACCCAUGUAGAAGGGAGGUGUG | 205 nM | 175 nM |  | 
20 | UUUUAACAUGAGGAUCACCCAUGUGAGGAUAUCGAAAUUUAUAUUAAUAUUAUUUUAACGAGAAGGCACAUUUU | 76.7 nM | 84.2 nM |  | 
21 | CGGCUCUCAGGAUAUACCUUGGGUGGCCAACUGUUUCGUUUACAUGAGGAUCACCCAUGUAGAAGGGAGGGCAA | 53.8 nM | 33 nM |  | 
22 | AGGUGACAUGAGGAUCACCCAUGUCAGGAUAUAUACACUGCCGGCGUGACGCCGGCAGAUAGAAGGGACAAAAU | 15.9 nM | 18.4 nM |  | 
23 | UCGGCGCGAGGAUAUACGUUUGCUUUUUAGGAUCGUUGCGUACAUGAGGAUCACCCAUGUAGAAGGCGCGCCGC | 14.6 nM | 19.5 nM |  | 

Source: the EternaBench riboswitch data
